According to the EternaBench riboswitch data:

Tested on: MS2 coat protein
Assay: apparent Kd, MS2 coat protein; higher = weaker binding; RNA-MaP array; FMN 200 µM where present
Summary of the method: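 The apparent Kd is reported as the median of filtered per-cluster binding-curve fits. To get these curves, designs transcribed by stalled E. coli RNA polymerase on Illumina sequencing-chip clusters were titrated with SNAP-549-labelled MS2 coat protein from 0.7 or 1.5 nM, doubling to 3 µM. Titrations were run without and then with constant ligand in 100 mM Tris-HCl pH 7.5, 80 mM KCl, 4 mM MgCl2, BSA, DTT, yeast tRNA and Tween-20, and green signal was normalised to red-channel RNA signal and control-cluster median Fmax.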

[1] = designed as: ON switch for flavin mononucleotide, no ligand
[2] = ligand present: flavin mononucleotide, designed as: ON switch for flavin mononucleotide
[3] = designed as: OFF switch for flavin mononucleotide, no ligand
[4] = ligand present: flavin mononucleotide, designed as: OFF switch for flavin mononucleotide

Sequence | apparent Kd [1] | apparent Kd [2] | apparent Kd [3] | apparent Kd [4]
CGGGCUGCCAGAGGAUAAUGGACAUGAGGAUCACCCAUGUGUCAGGAUAUGGGUUUCACAUGGACUCAGAAGGGACCAGCCCAA | 101 nM | 24.9 nM |  | 
GUAGCAUAUGAUUUACAUGAGGAUCACCCAUGUAUCAUGGGUAAGGAUAUUGAUGUUAUGUUAAUCAAGAAGGUACUAUGCUAC | 281 nM | 18.9 nM |  | 
GCGAUUAAGUAGAAGGUACGUUAUAAGUCAAUGUAAGGAUAUACUGACAUGAGGAUCACCCAUGUUUAAUUUGUUUACUGUCGC | 7.34 nM | 5.7 nM |  | 
ACAUGAGGAUCACCCAUGUUGAAUUAGGAUAUUUGACUGCACAUGAGGUUCACCCAUGUUCUACCGAAGAAGGGAUUAAUAAUU | 120 nM | 118 nM |  | 
ACUGAGGACACAGGAUAUCCGGUUAGGGUAAUCGGAGAAGGGUGACGGCAUGUAGGAAGUCACAUGAGGAUCACCCAUGUGAGA | 182 nM | 83.5 nM |  | 
GGUUGUCAAAGACAACCAUAACGAACAUGAGGAUCACCCAUGUAGGAUAUGCUACUCAAAGAGUAGCAGAAGGACAUGUGCCUU |  |  | 37.6 nM | 326 nM
GUCCGGAGGGAGAAGGGCUAGGAGGUCCAGCUUAUGUGUGUUGCAACAUGAGGAUCACCCAUGUAGCAGGAUAUCCCUUUUACA |  |  | 47 nM | 233 nM
CAGUCUACAGGAUAUACAUGAGGAUCACCCAUGUUUAUCAACCUUCAGUAAUCCACAUGUAGAAGGGUAGACUG |  |  | 19.7 nM | 21.4 nM
AAUUAACUCACAGGAUAUAGCAGAGGUCGCGCGAACUUACAGGCGACGAGGCUAGAAGGGUGACCACAUGAGGAUCACCCAUGU | 770 nM | 72.4 nM |  | 
GACUUCUCUGAGGAUAUUGCAUCAUACGAUAAAUAAGAAGGCAGAACAUGAGGAUCACCCAUGUGGGCUCCAAG |  |  | 54.7 nM | 256 nM
GAGUGACAUGAGGAUCACCCAUGUGAGGAUAUCGGACGGACCUAGUUAGCUUCCGCCGCGAGAAGGCACAUCGG |  |  | 121 nM | 45.8 nM
UAUAUAUAGUAAGGAUAUGUAUAUAAUUUAUAAACAGAAGGUACUGACAUGAGGAUCACCCAUGUUUUAGUGUGGGCAUGUAGA |  |  | 72.8 nM | 141 nM
AUGCCGUGCAGAGCGCGACGGCGUACAUGAGGAUCACCCAUGUAGGAUAUACUACACAAAGUGUAGUAGAAGGACGUGCGACUG |  |  | 30.6 nM | 33.4 nM
UUCAAAUCGUAGAAGGGUGACAUGAGGAUCACCCAUGUGCAGCAGCCGUGAACGGCCAUGCUGCCACAGGAUAUACGAUGGAGU | 93.2 nM | 96.5 nM |  | 
AUAAUUAUAUAUUUGGCAAGAAUCAGAAGGCGUUACAUGAGGAUCACCCAUGUUUUGUAUAGUAACGAGGAUAUGAUAUGGAAA |  |  | 16.3 nM | 12.7 nM
CCGGUGGCGCUAGUGGUGACUGCACAGGAUAUAGCGCUCACAUGAGGAUCACCCAUGUAAGGACGCUAGAAGGGUGAAAGUAUA | 59.9 nM | 19.9 nM |  | 
UGUCGGAGCAGAGGAUAUUACAUGAGGAUCACCCAUGUAUGAACCAAUAGCUGGAAACAGCAAUGUAAGAAGGCUGCUCCGAGA |  |  | 13.3 nM | 196 nM
ACUUGUAAGCAGAAGGCAGUCAUUAUAUUAAUCAUGUAGACAUGAGGAUCACCCAUGUAGAGUACUGAGGAUAUGCAUCGAUAG |  |  | 11 nM | 7.34 nM
UUUUAACAUGAGGAUCACCCAUGUGAGGAUAUCGAAAUUUAUAUUUAUAUUAAUUAUUCGAGAAGGCACAUUUU |  |  | 163 nM | 133 nM
AGUAGAUCAGGAUAUACGUGAAAGGUCAAAGUGUCCAAUAUACAUGAGGAUCACCCAUGUAGAAGGGAUCUACA |  |  | 24.8 nM | 111 nM
CUUCCAGUUGCAGGAUAUCGGGAGGAGAGAUUACGAGAAGGGCAACAUGAGGAUCACCCAUGUAUGUGCUUGGGACAACCUAUC |  |  | 13.2 nM | 38.2 nM
GCGUAUAUAUUAUUUAUUUAACUGUCAGAAGGUGAGAAGACGACAUGAGGAUCACCCAUGUUAUUCAAGGAUAUGAUAAUGCGC | 13.5 nM | 8.94 nM |  | 
AAAUCGAGGUAACUCGCUAUCACACCAGAAGGGACGGAGGCACAUGAGGAUCACCCAUGUCCUAGUCAGGAUAUGGGUGAGUGG | 25.6 nM | 4.96 nM |  | 
GGUAUGCAGCAGGAUAUCCAUCCGCGGUAUGGUGGAGAAGGGCUGACAUGAGGAUCACCCAUGUGCGUCCUAGG |  |  | 32.8 nM | 87.6 nM

Sequence | apparent Kd [1] | apparent Kd [2] | apparent Kd [3] | apparent Kd [4]
UGUCGGAGCAGAGGAUAUACAUGAGGAUCACCCAUGUAAAUGAAUGAAGCCUGGAAACAGGCAAUGUAGAAGGCUGCUCCGACA |  |  | 17.2 nM | 53.7 nM
UUCCAACGAGGAUAUCGAUGGUGGAACAUGAGGAUCACCCAUGUAUGAGAUAUUGUAGUUCGAGAAGGCGUUCAGU |  |  | 36.9 nM | 32.2 nM
CAGAAGUCAGGAUAUGCUGCUCGUCACUUGCGUGAUGAGUAGCAGAAGGGACAUGAGGAUCACCCAUGUAAAGG |  |  | 160 nM | 417 nM
CCUGGUUGGUAAGGAUAUCCUACACUGUUCUGACCCGUGCAAGCUACAUGAGGAUCACCCAUGUGGGAGAAGGUGCGUCAACGC |  |  | 12.6 nM | 11.7 nM
CAGCUACCCAGUAUGGGUAUUUGUACAGAAGGCCAGGUACAUGAGGAUCACCCAUGUAAAGAUAUGGAGGAUAUGUUAGUGUAU | 22.1 nM | 6.86 nM |  | 
AGAUUUGUACAUGAGGAUCACCCAUGUUAAUAGGUGGUUGUCAGAAGGCAUUGAUAGAGUUUUAAUGAGGAUAUGAAUUUACAG | 1000 nM | 553 nM |  | 
CUGCAACAUGAGGAUCACCCAUGUAACCCAAUUAUAGGAUAUGUGAUGGUGAUCGACAUGACAGAAGGGUGAUUGG | 38.8 nM | 149 nM |  | 
AAUAAACUCACAGGAUAUAGCAUCGUCGUUGCGAACUUAGCGACGACGAUGCUAGAAGGGUGUAUACAUGAGGAUCACCCAUGU | 23 nM | 11.2 nM |  | 
GGAUAGGACAGAGGAUAUAGGUGCUAGAGAUACUAGCAAAAUUUCCUCACAUGAGGAUCACCCAUGUAGAAGGCUGUCCUAUCG |  |  | 11.5 nM | 25.4 nM
GUUUGGAGUGGAGGAUAUGCGGACGAACGAUAAGCAGAAGGCCACAUGAGGAUCACCCAUGUCGGCUGUGCCGGGUGGUUGACG |  |  | 41.6 nM | 50.8 nM
AAUUGGAUGCAGAAGGCAUGGACGACUCGUCACAUUAACAUGAGGAUCACCCAUGUCAAAAGACAUGAGGAUAUGCAUCCUAAA | 233 nM | 13.6 nM |  | 
GGUACUCAAAGAGUACUGAGUCGAACAUGAGGAUCACCCAUGUAGGAUAUGCGAGUUUUGAAUUUGCAGAAGGACAUUUUUAGC |  |  | 8.88 nM | 9.59 nM
AUAAUACAUGAGGAUCACCCAUGUAAUUUAACUUGUAAGAUCAAGGAUAUCAGCUCGAAUAGAGCUGAGAAGGUGAUCACAUGU | 169 nM | 295 nM |  | 
ACAUGAGGAUCACCCAUGUGGAGUGAAGAAGGUGGUUACUUAAGACUCUUCCAUGUACUUAGGACUGAGGAUAUUCUAAUAUUU | 53.8 nM | 30.5 nM |  | 
UUUUCUUUUGUGAGGAUAUACUUGUUUUUUUUUUUGUAGAAGGCACAUGAGGAUCACCCAUGUUUUCUUUCCUG |  |  | 17 nM | 19.8 nM
GCCAUCGCGUGAGGAUAUGGCACCGUUUCGGUGCCAGAAGGCAUGUCAAAUGACAUGAGGAUCACCCAUGUAGUUAAGAUGGCA | 180 nM | 13.2 nM |  | 
GGUCGUCACAUAUACAUGAGGAUCACCCAUGUCAAAAGACAUGAGGAUAUGGAUAAUAAUAUAAACCAGAAGGCAUGGACGACC | 961 nM | 59.6 nM |  | 
UUGGUUGUCGUAGGAUAUGUAGGAUAUUCCUACAUGAGGAUCACCCAUGUUCGCAUGGAAGAAGGACGGAAGGACGAUGACCAU | 317 nM | 109 nM |  | 
AUCAGCUCGUCAGGAUAUAAGUCACUGCGUCAGCAGUGUGGUAAGAUCACAUGAGGAUCACCCAUGUAGAAGGGACGAGCUGAU |  |  | 11.8 nM | 46.7 nM
AGACUGCGUAGAAUUAGCAGCCGGCAGGAUAUGACAUGAGGAUCACCCAUGUGAACUCCAUUGGGUCAGAAGGGCCACGACACA |  |  | 21.8 nM | 147 nM
AAACAUGUCCGAGGAUAUCUGAGAACAUUUUCAAGAGAAGGCGGACAUGAGGAUCACCCAUGUCUCUCCUCAUCAACUCCAAAU |  |  | 6.37 nM | 17.3 nM
CCUGUCGCAUGAGGAUAUGGUCAGCUUUGCUGACCAGAAGGCAUGUCAAUAGACAUGAGGAUCACCCAUGUAGUUAAGACAGGA | 615 nM | 46.7 nM |  | 
CCGAUGAUAGGACAGGAUAUGACUGUCGUCACAUGAGGAUCACCCAUGUCCCGGCAAUGCCACCGUUAGAAGGGUCCUAUCUCGG | 13.1 nM | 13 nM |  | 
